Assay results reported in ChEMBL document CHEMBL1146375, “Synthetic studies on novel benzimidazolopeptides with antimicrobial, cytotoxic and anthelmintic potential” (2007).

Tested on: Eudrilus
Experiment: Anthelmintic activity against Eudrilus sp. assessed as mean death time
Type: functional
Conditions: not given
In short: (§1)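 Earthworms exposed to test suspensions at 2 mg mL−1, prepared by triturating compound with Tween 80 (0.5%) and distilled water, stirring 30 min, then diluting to 0.2% w/v. Mebendazole suspension was made the same way. Death was confirmed by moving worms into 50 °C warm water and looking for movement. Mean death time (min) taken from triplicate sets.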

| Structure (SMILES) | Time [min] |
| --- | --- |
| O=C(O)[C@@H]1CCCN1C(=O)[C@@H]1CCCN1C(=O)[C@@H]1CCCN1C(=O)c1cc(-c2nc3ccc([N+](=O)[O-])cc3[nH]2)ccc1O | 37.23 |

Tested on: not listed separately
Experiment: Growth inhibition of DLA cells at 500 ug/mL after 3 hrs
Type: functional
Conditions: Mus musculus
In short: (§2)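 DLA and EAC cells passaged intraperitoneally in albino mice, harvested after 15–20 days and adjusted to 1 × 10⁶ cells/mL. Dilutions in Dulbecco's medium (500–31.25, some down to 3.91 µg/mL; 5-FU reference) mixed 1:1 with cells and held 3 h at 37 °C. Trypan blue exclusion gave % growth inhibition; CTC50 by graphical extrapolation.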

| Structure (SMILES) | inhibition at 500 µg/mL [%] |
| --- | --- |
| O=C(O)[C@@H]1CCCN1C(=O)[C@@H]1CCCN1C(=O)[C@@H]1CCCN1C(=O)c1cc(-c2nc3ccc([N+](=O)[O-])cc3[nH]2)ccc1O | 65.8 |

Tested on: not listed separately
Experiment: Growth inhibition of DLA cells at 250 ug/mL after 3 hrs
Type: functional
Conditions: Mus musculus
In short: as §2

| Structure (SMILES) | inhibition at 250 µg/mL [%] |
| --- | --- |
| O=C(O)[C@@H]1CCCN1C(=O)[C@@H]1CCCN1C(=O)[C@@H]1CCCN1C(=O)c1cc(-c2nc3ccc([N+](=O)[O-])cc3[nH]2)ccc1O | 52.6 |

Tested on: not listed separately
Experiment: Growth inhibition of DLA cells at 125 ug/mL after 3 hrs
Type: functional
Conditions: Mus musculus
In short: as §2

| Structure (SMILES) | inhibition at 125 µg/mL [%] |
| --- | --- |
| O=C(O)[C@@H]1CCCN1C(=O)[C@@H]1CCCN1C(=O)[C@@H]1CCCN1C(=O)c1cc(-c2nc3ccc([N+](=O)[O-])cc3[nH]2)ccc1O | 47.4 |

Tested on: not listed separately
Experiment: Growth inhibition of DLA cells at 62.5 ug/mL after 3 hrs
Type: functional
Conditions: Mus musculus
In short: as §2

| Structure (SMILES) | inhibition at 62.5 µg/mL [%] |
| --- | --- |
| O=C(O)[C@@H]1CCCN1C(=O)[C@@H]1CCCN1C(=O)[C@@H]1CCCN1C(=O)c1cc(-c2nc3ccc([N+](=O)[O-])cc3[nH]2)ccc1O | 34.2 |

Tested on: not listed separately
Experiment: Growth inhibition of DLA cells at 31.25 ug/mL after 3 hrs
Type: functional
Conditions: Mus musculus
In short: as §2

| Structure (SMILES) | inhibition at 31.25 µg/mL [%] |
| --- | --- |
| O=C(O)[C@@H]1CCCN1C(=O)[C@@H]1CCCN1C(=O)[C@@H]1CCCN1C(=O)c1cc(-c2nc3ccc([N+](=O)[O-])cc3[nH]2)ccc1O | 18.4 |

Tested on: not listed separately
Experiment: Growth inhibition of DLA cells after 3 hrs
Type: functional
Conditions: Mus musculus
In short: as §2

| Structure (SMILES) | CC50 [µM] |
| --- | --- |
| O=C(O)[C@@H]1CCCN1C(=O)[C@@H]1CCCN1C(=O)[C@@H]1CCCN1C(=O)c1cc(-c2nc3ccc([N+](=O)[O-])cc3[nH]2)ccc1O | 332 |

Tested on: not listed separately
Experiment: Growth inhibition of EAC cells at 500 ug/mL after 3 hrs
Type: functional
Conditions: Mus musculus, Ehrlich
In short: as §2

| Structure (SMILES) | inhibition at 500 µg/mL [%] |
| --- | --- |
| O=C(O)[C@@H]1CCCN1C(=O)[C@@H]1CCCN1C(=O)[C@@H]1CCCN1C(=O)c1cc(-c2nc3ccc([N+](=O)[O-])cc3[nH]2)ccc1O | 28.7 |

Tested on: not listed separately
Experiment: Growth inhibition of EAC cells at 250 ug/mL after 3 hrs
Type: functional
Conditions: Mus musculus, Ehrlich
In short: as §2

| Structure (SMILES) | inhibition at 250 µg/mL [%] |
| --- | --- |
| O=C(O)[C@@H]1CCCN1C(=O)[C@@H]1CCCN1C(=O)[C@@H]1CCCN1C(=O)c1cc(-c2nc3ccc([N+](=O)[O-])cc3[nH]2)ccc1O | 21.4 |

Tested on: not listed separately
Experiment: Growth inhibition of EAC cells at 125 ug/mL after 3 hrs
Type: functional
Conditions: Mus musculus, Ehrlich
In short: as §2

| Structure (SMILES) | inhibition at 125 µg/mL [%] |
| --- | --- |
| O=C(O)[C@@H]1CCCN1C(=O)[C@@H]1CCCN1C(=O)[C@@H]1CCCN1C(=O)c1cc(-c2nc3ccc([N+](=O)[O-])cc3[nH]2)ccc1O | 10.7 |

Tested on: not listed separately
Experiment: Growth inhibition of EAC cells at 62.5 ug/mL after 3 hrs
Type: functional
Conditions: Mus musculus, Ehrlich
In short: as §2

| Structure (SMILES) | inhibition at 62.5 µg/mL [%] |
| --- | --- |
| O=C(O)[C@@H]1CCCN1C(=O)[C@@H]1CCCN1C(=O)[C@@H]1CCCN1C(=O)c1cc(-c2nc3ccc([N+](=O)[O-])cc3[nH]2)ccc1O | 7.14 |

Tested on: not listed separately
Experiment: Growth inhibition of EAC cells at 31.25 ug/mL after 3 hrs
Type: functional
Conditions: Mus musculus, Ehrlich
In short: as §2

| Structure (SMILES) | inhibition at 31.25 µg/mL [%] |
| --- | --- |
| O=C(O)[C@@H]1CCCN1C(=O)[C@@H]1CCCN1C(=O)[C@@H]1CCCN1C(=O)c1cc(-c2nc3ccc([N+](=O)[O-])cc3[nH]2)ccc1O | 3.57 |

Tested on: not listed separately
Experiment: Growth inhibition of EAC cells after 3 hrs
Type: functional
Conditions: Mus musculus, Ehrlich
In short: as §2

| Structure (SMILES) | CC50 [µM] |
| --- | --- |
| O=C(O)[C@@H]1CCCN1C(=O)[C@@H]1CCCN1C(=O)[C@@H]1CCCN1C(=O)c1cc(-c2nc3ccc([N+](=O)[O-])cc3[nH]2)ccc1O | > 847 |

Tested on: not listed separately
Experiment: Anthelmintic activity against Megascoplex konkanensis ICARBC 211 assessed as mean paralyzing time
Type: functional
Conditions: not given
In short: (§3)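 Earthworms exposed to test suspensions at 2 mg mL^-1 (0.2% w/v), made by triturating compound with Tween 80 (0.5%) and distilled water, then mechanically stirred 30 min. Mebendazole suspension prepared alike as reference. Paralysis and death times recorded; death confirmed by no movement in 50 °C water. Means from triplicate sets.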

| Structure (SMILES) | TIME [h] |
| --- | --- |
| O=C(O)[C@@H]1CCCN1C(=O)[C@@H]1CCCN1C(=O)[C@@H]1CCCN1C(=O)c1cc(-c2nc3ccc([N+](=O)[O-])cc3[nH]2)ccc1O | 0.418 |

Tested on: not listed separately
Experiment: Anthelmintic activity against Megascoplex konkanensis ICARBC 211 assessed as mean death time
Type: functional
Conditions: not given
In short: as §3

| Structure (SMILES) | TIME [h] |
| --- | --- |
| O=C(O)[C@@H]1CCCN1C(=O)[C@@H]1CCCN1C(=O)[C@@H]1CCCN1C(=O)c1cc(-c2nc3ccc([N+](=O)[O-])cc3[nH]2)ccc1O | 0.567 |

Tested on: Pontoscolex corethrurus
Experiment: Anthelmintic activity against Pontoscolex corethrurus ICARBC 408 assessed as mean paralyzing time
Type: functional
Conditions: not given
In short: as §3

| Structure (SMILES) | Time [min] |
| --- | --- |
| O=C(O)[C@@H]1CCCN1C(=O)[C@@H]1CCCN1C(=O)[C@@H]1CCCN1C(=O)c1cc(-c2nc3ccc([N+](=O)[O-])cc3[nH]2)ccc1O | 30.52 |

Tested on: Pontoscolex corethrurus
Experiment: Anthelmintic activity against Pontoscolex corethrurus ICARBC 408 assessed as mean death time
Type: functional
Conditions: not given
In short: as §1

| Structure (SMILES) | Time [min] |
| --- | --- |
| O=C(O)[C@@H]1CCCN1C(=O)[C@@H]1CCCN1C(=O)[C@@H]1CCCN1C(=O)c1cc(-c2nc3ccc([N+](=O)[O-])cc3[nH]2)ccc1O | 40.2 |
